Data from ChEMBL document CHEMBL1148956, “New sesquiterpenes from Pluchea arabica” (J Nat Prod, 2004).
Converted amounts (≈) assume the structure as drawn. The source made the active and inactive calls. No cut-off for these calls is given here.

Columns and labels:
Pseudomonas aeruginosa = experiment: Antimicrobial activity against Pseudomonas aeruginosa ATCC 27853 up to 500 ug/ml by agar-dilution-streak method; assay type: functional, organism-based
How it was run: (§1)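 Screened with the agar-dilution-streak method. MIC was set by broth dilution following NCCLS. Compounds were dissolved in DMSO and diluted to graded concentrations in tryptone soy broth.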

Staphylococcus aureus = experiment: Antimicrobial activity against Staphylococcus aureus ATCC 29213 by agar-dilution-streak method; assay type: functional; how it was run: as §1
Candida albicans = experiment: Antimicrobial activity against Candida albicans ATCC 10231 up to 500 ug/ml by agar-dilution-streak method; assay type: functional, organism-based; how it was run: as §1
Klebsiella pneumoniae = experiment: Antimicrobial activity against Klebsiella pneumoniae ATCC 10031 up to 500 ug/ml by agar-dilution-streak method; assay type: functional, organism-based; how it was run: as §1
[1] = system: Radical scavenging activity; experiment: Antioxidant activity assessed as DPPH free radical scavenging activity relative to control; assay type: functional
Salmonella enterica = experiment: Antimicrobial activity against Salmonella choleraesuis ATCC 14028 up to 500 ug/ml by agar-dilution-streak method; assay type: functional, organism-based
How it was run: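 Salmonella choleraesuis ATCC 14028 was tested by the agar-dilution-streak method, alongside S. aureus ATCC 29213, P. aeruginosa ATCC 27853, C. albicans ATCC 10231 and K. pneumoniae ATCC 10031. Test compounds were dissolved in DMSO.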

[2] = Toxicity against brine shrimp larvae; assay type: organism-based; settings: artemia, in vivo
Escherichia coli = experiment: Antimicrobial activity against Escherichia coli ATCC 9637 up to 500 ug/ml by agar-dilution-streak method; assay type: functional, organism-based

| SMILES | Activity (Pseudomonas aeruginosa) | MIC (Staphylococcus aureus) [µg/mL] | Activity (Candida albicans) | Activity (Klebsiella pneumoniae) | Activity [1] [%] | Activity (Salmonella enterica) | LC50 [2] [µg/mL] | Activity (Escherichia coli) |
| --- | --- | --- | --- | --- | --- | --- | --- | --- |
| C=C1C(CC2C[C@H](O)C=C2C)C(C)(C)C[C@H]1O (stereo partly specified) [GODOTOL A] | inactive | 250 (≈ 1060 µM) | inactive | inactive | < 10 | inactive | 290 (≈ 1230 µM) | inactive |
| C=C1C[C@@H](O)C=C(C)C2C1CC[C@@H](O)C2(C)C (stereo partly specified) [GODOTOL B] | inactive | 500 (≈ 2120 µM) | inactive | inactive | < 10 | inactive | 540 (≈ 2280 µM) | inactive |
